Experiment [1] addresses Muscarinic acetylcholine receptor M3 (Homo sapiens) (UniProt P20309). The experiment is described as follows: Percent binding affinity at muscarinic acetylcholine receptor M3 from SK-N-SH human neuroblastoma cells in presence of [3H]NMS. The format is cell-based. Put shortly:
(§1)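 Crude membranes from confluent cells, lysed in 2 mM Tris-HCl (pH 7.1)/1 mM EDTA, homogenized, spun at 50000 g and stored at -70 °C. Membranes (150-300 µg protein) incubated 90 min at 37 °C with 0.5 nM [3H]NMS and 100 µM compound in DMEM-Hepes, then filtered on GF/B. Nonspecific binding taken with 1 µM atropine. Reported as percent displacement; two or three trials in triplicate.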

Experiment [2] addresses T1, Muscarinic acetylcholine receptor M4 (Rattus norvegicus) (UniProt P08485).
T1 sequence (whole entry): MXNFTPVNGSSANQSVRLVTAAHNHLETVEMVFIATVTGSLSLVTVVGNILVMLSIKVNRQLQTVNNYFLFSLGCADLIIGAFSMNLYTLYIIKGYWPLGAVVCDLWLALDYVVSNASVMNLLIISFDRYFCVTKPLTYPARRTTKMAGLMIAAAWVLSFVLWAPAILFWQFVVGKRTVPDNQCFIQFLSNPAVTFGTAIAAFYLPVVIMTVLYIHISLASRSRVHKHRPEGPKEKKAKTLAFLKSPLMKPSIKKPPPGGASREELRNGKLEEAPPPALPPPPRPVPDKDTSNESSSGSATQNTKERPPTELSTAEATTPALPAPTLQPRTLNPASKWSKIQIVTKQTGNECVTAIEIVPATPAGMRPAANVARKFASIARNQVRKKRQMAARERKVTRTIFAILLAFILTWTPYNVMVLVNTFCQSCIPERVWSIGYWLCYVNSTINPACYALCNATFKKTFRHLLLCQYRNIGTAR
Description: Percent inhibition against muscarinic acetylcholine receptor M4 from NG108-15 cell line. The format is cell-based. Also noted: concentration or dose not given beside the values. The method, boiled down: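 NG108-15 cells grown to 90% confluence and preincubated 10 min at 37 °C in 1 mM IBMX in DMEM-Hepes. Compound (100 µM final) and PGE1 (5 µM final) were added for 15 min at 37 °C. cAMP was extracted in 0.1 N HCl for 30 min at room temperature, lyophilized and measured by radioimmunoassay. Reported as percent inhibition versus no-compound control; three trials in triplicate.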

Experiment [3] deals with T1, Muscarinic acetylcholine receptor M4 (Rattus norvegicus). Description: Binding affinity at muscarinic acetylcholine receptor M4 from NG108-15 cell line in presence of [3H]-NMS. The format is cell-based. The method, boiled down: as §1
The target in experiment [4] is Muscarinic acetylcholine receptor M3 (Homo sapiens) (UniProt P20309). The experiment is described as follows: Percent increase in [3H]myo-inositol at muscarinic acetylcholine receptor M3 from SK-N-SH human neuroblastoma cells. Type of experiment: cell-based. Also noted: concentration or dose not given beside the values. Put shortly:
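SK-N-SH cells grown in DMEM with 10% newborn calf serum and plated at 100000 cells/well. After 24 h they were labeled overnight with [3H]-myo-inositol (2 µCi/well). Cells were rinsed and preincubated 5 min at 37 °C in 10 mM LiCl DMEM-Hepes, then exposed to 100 µM final compound for 30 min at 37 °C. Reported as percent increase relative to oxotremorine M (100%); two or three trials in triplicate.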

Experiment [5] concerns the target Muscarinic acetylcholine receptor. The experiment is described as follows: Binding affinity was determined using [3H]-NMS for Muscarinic acetylcholine receptor in SK-N-SH neuroblastoma cells. Type of experiment: cell-based, Homo sapiens. The method, boiled down: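 SK-N-SH crude membranes from hypotonic lysis (2 mM Tris-HCl pH 7.1, 1 mM EDTA), 50000 g pellets. Competition used varied compound concentrations with 1 nM [3H]NMS in DMEM-Hepes, 60 min at 37°C, then GF/B filtration. Atropine defined nonspecific binding. Ki was obtained by Cheng-Prusoff from the [3H]NMS Kd (saturation, 10 min at 37°C). Means ± SEM of three determinations in duplicate.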

Chain of Muscarinic acetylcholine receptor M3 (Homo sapiens) (P20309 whole entry, looked up): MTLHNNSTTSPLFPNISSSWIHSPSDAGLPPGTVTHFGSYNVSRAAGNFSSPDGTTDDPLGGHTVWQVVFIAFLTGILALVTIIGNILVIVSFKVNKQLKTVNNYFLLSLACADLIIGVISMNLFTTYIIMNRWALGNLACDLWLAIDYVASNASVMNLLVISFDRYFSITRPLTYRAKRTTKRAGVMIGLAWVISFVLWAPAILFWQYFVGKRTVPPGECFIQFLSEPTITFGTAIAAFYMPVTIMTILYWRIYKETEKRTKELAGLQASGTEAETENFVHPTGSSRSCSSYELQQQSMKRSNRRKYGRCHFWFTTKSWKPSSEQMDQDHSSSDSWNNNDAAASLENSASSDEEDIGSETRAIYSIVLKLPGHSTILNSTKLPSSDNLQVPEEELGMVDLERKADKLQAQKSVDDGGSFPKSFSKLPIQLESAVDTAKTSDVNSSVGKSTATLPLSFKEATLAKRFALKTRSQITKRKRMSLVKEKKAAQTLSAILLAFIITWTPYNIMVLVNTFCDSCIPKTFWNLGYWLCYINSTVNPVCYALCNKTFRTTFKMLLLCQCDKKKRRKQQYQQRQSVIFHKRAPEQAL

On to `CN(CC#CCN1CCCC1)C(=O)CCCNC(=O)CNC(=O)OC(C)(C)C`, for which the Affinity in experiment [1] is 37.5%; in experiment [3] it was 24.4%. In addition, the Activity in experiment [2] and in experiment [4] was < 1% throughout.

For `CC(=O)NCCCCCCCC(=O)N(C)CC#CCN1CCCC1`, the Affinity came to 59.1% in experiment [1] and 50.4% in experiment [3]. Moreover, the Activity in experiment [2] and in experiment [4] was < 1% throughout.

With `CC(=O)NCCCCCC(=O)N(C)CC#CCN1CCCC1`, the Affinity in experiment [1] came out at 17.4%; in experiment [3] it was 22.7%. The Activity was 3% in experiment [2] and 1% in experiment [4].

Take `CC(=O)NCCCCCCC(=O)N(C)CC#CCN1CCCC1`: the Affinity in experiment [1] was determined as 24.6%; in experiment [3] it was 20.4%. Further, the figures for the Activity in experiment [2] and in experiment [4] were 6.9% and 1%, respectively.

As for `CN(CC#CCN1CCCC1)C(=O)CCCCCNC(=O)CCN`, the Affinity in experiment [1] came to 70.5%; in experiment [3] it was 56.8%. Further, the Activity in experiment [2] is < 1%; in experiment [4], 7%.

Take `CN(CC#CCN1CCCC1)C(=O)CCNC(=O)OC(C)(C)C`: the Affinity was 45.1% in experiment [1] and 36.3% in experiment [3]. The Activity in experiment [2] is 12.5%; in experiment [4] it was < 1%.

Consider `CN(CC#CCN1CCCC1)C(=O)c1cccc(Cl)c1`, for which the Affinity in experiment [1] was 55%; in experiment [3], 34%. Also, the Activity in experiment [2] is < 1%; in experiment [4] it was 4%.

As to `CN(CC#CCN1CCCC1)C(=O)CCCCCCCNC(=O)OC(C)(C)C.O=C(O)C(=O)O`, the Affinity in experiment [1] came out at 92.1%; in experiment [3], 89%. For the same compound, the Activity in experiment [2] and in experiment [4] was < 1% each time. For the same compound, the Ki (in general, a dissociation constant, usually derived from enzyme kinetics or from competition with a known ligand) in experiment [5] is 4.9 µM.

Consider `CN(CC#CCN1CCCC1)C(=O)CCCNC(=O)OC(C)(C)C`, for which the values for the Affinity in experiment [1] and in experiment [3] were 32.1% and 24.4%, respectively. For the same compound, the Activity was 3.5% in experiment [2] and < 1% in experiment [4].

Take `CN(CC#CCN1CCCC1)C(=O)CCCCCCNC(=O)OC(C)(C)C.O=C(O)C(=O)O`: the Affinity was 81.4% in experiment [1] and 77.9% in experiment [3]. The Activity in experiment [2] and in experiment [4] was < 1% each time. The Ki in experiment [5] was 10.9 µM.

Regarding `CN(CC#CCN1CCCC1)C(=O)CCCN`, the values for the Affinity in experiment [1] and in experiment [3] were 20% and 12.1%, respectively. Moreover, the Activity in experiment [2] is 3.7%; in experiment [4], < 1%.

`CC(=O)NCCCCC(=O)N(C)CC#CCN1CCCC1`: the Affinity in experiment [1] was 29.4%; in experiment [3], 17.9%. Also, the Activity in experiment [2] is 5.2%; in experiment [4], < 1%.

On to `CN(CC#CCN1CCCC1)C(=O)CCC(=O)NCCN`, for which the Affinity in experiment [1] came out at 25%; in experiment [3], 14%. The Activity in experiment [2] and in experiment [4] was < 1% each time.

`CN(CC#CCN1CCCC1)C(=O)CCCNC(=O)CN`: the Affinity in experiment [1] is 47%; in experiment [3], 31%. Moreover, the Activity in experiment [2] was < 1%; in experiment [4], 7%.

Regarding `CC(=O)N(C)CC#CCN1CCCC1`, the Affinity in experiment [1] turned out to be 88.8%; in experiment [3] it was 79.6%. Also, the Activity in experiment [2] amounted to 63.2%; in experiment [4], 48%. This compound also gave a Ki in experiment [5] of 4.96 µM.

Take `CN(CC#CCN1CCCC1)C(=O)CCCNC(=O)c1ccccc1`: the Affinity came out at 30.3% in experiment [1] and 27.7% in experiment [3]. In addition, the Activity in experiment [2] and in experiment [4] was < 1% in each case.

For the compound `CN(CC#CCN1CCCC1)C(=O)CCCNC(=O)CCNC(=O)OC(C)(C)C`, the values for the Affinity in experiment [1] and in experiment [3] were 39.2% and 38.8%, respectively. Besides, the Activity in experiment [2] and in experiment [4] was < 1% throughout.

For the compound `CN(CC#CCN1CCCC1)C(=O)CNC(=O)OC(C)(C)C`, the Affinity in experiment [1] turned out to be 40%; in experiment [3], 32.6%. For the same compound, the Activity in experiment [2] is 7%; in experiment [4], < 1%.

For `CN(CC#CCN1CCCC1)C(=O)CCCCCNC(=O)c1ccccc1`, the Affinity in experiment [1] came to 51.7%; in experiment [3], 52.8%. For the same compound, the Activity in experiment [2] and in experiment [4] was < 1% in each case.

For `CN(CC#CCN1CCCC1)C(=O)CCCNC(=O)CCN`, the Affinity in experiment [1] was 40.5%; in experiment [3] it was 29%. The Activity is < 1% in experiment [2] and 7% in experiment [4].

In the case of `CN(CC#CCN1CCCC1)C(=O)CCCCCNC(=O)OC(C)(C)C`, the Affinity in experiment [1] is 39.1%; in experiment [3] it was 31.9%. Further, the Activity in experiment [2] and in experiment [4] was < 1% throughout.

For `CN(CC#CCN1CCCC1)C(=O)CCCCNC(=O)OC(C)(C)C`, the Affinity came out at 32.1% in experiment [1] and 26.7% in experiment [3]. The Activity in experiment [2] was found to be 0.5%; in experiment [4] it was 1%.

`CN(CC#CCN1CCCC1)C(=O)CCCCCNC(=O)CN`: the Affinity was 65% in experiment [1] and 57% in experiment [3]. In addition, the Activity in experiment [2] and in experiment [4] was < 1% throughout.

Take `CN(CC#CCN1CCCC1)C(=O)CN`: the Affinity was 17.3% in experiment [1] and 23.5% in experiment [3]. Besides, the Activity in experiment [2] was 26.1%; in experiment [4], < 1%.

Take `CN(CC#CCN1CCCC1)C(=O)CCC(=O)O`: the Affinity was determined as 6% in experiment [1] and 0% in experiment [3]. The Activity in experiment [2] and in experiment [4] was < 1% each time.

Consider `CC(=O)N(C)C(C)C#CCN1CCCC1` (stereo unspecified), for which the Affinity came out at 99% in experiment [1] and 97% in experiment [3]. Further, the Activity was 36% in experiment [2] and < 1% in experiment [4]. This compound also registered an inhibition constant (Ki) in experiment [5] of 0.33 µM.

For the compound `CN(CC#CCN1CCCC1)C(=O)CCCCCNC(=O)CNC(=O)OC(C)(C)C`, the Affinity in experiment [1] stood at 52.6%; in experiment [3] it was 52.3%. The Activity in experiment [2] is < 1%; in experiment [4], 3%.

Regarding `CC(=O)NCCCC(=O)N(C)CC#CCN1CCCC1`, the Affinity in experiment [1] is 15.6%; in experiment [3], 19.1%. The figures for the Activity in experiment [2] and in experiment [4] were 8% and 14%, respectively.

Turning to `COC(=O)CCC(=O)N(C)CC#CCN1CCCC1`, the Affinity in experiment [1] was found to be 28%; in experiment [3], 7%. Moreover, the Activity in experiment [2] and in experiment [4] was < 1% each time.

As for `CN(CC#CCN1CCCC1)C(=O)c1ccccc1`, the Affinity in experiment [1] turned out to be 40%; in experiment [3], 25%. Besides, the Activity in experiment [2] is < 1%; in experiment [4], 8%.

On to `C[N+](C)(C)CC#CCN1CCCC1=O`, for which the Affinity was 52.1% in experiment [1] and 96.2% in experiment [3]. For the same compound, the Activity in experiment [2] worked out at 64.1%; in experiment [4], 100%.

For the compound `CC(=O)NCC(=O)N(C)CC#CCN1CCCC1`, the Affinity in experiment [1] stood at 12.5%; in experiment [3], 24%. The Activity turned out to be 14.1% in experiment [2] and 8% in experiment [4].

Take `CN(CC#CCN1CCCC1)C(=O)CCCCCNC(=O)CCNC(=O)OC(C)(C)C`: the results for the Affinity in experiment [1] and in experiment [3] were 59.1% and 57.3%, respectively. Further, the Activity in experiment [2] and in experiment [4] was < 1% in each case.
